Measured values from ChEMBL document CHEMBL4184291, “Discovery of N-arylpyrroles as agonists of GPR120 for the treatment of type II diabetes” (Bioorg Med Chem Lett, 2018).
pEC50: −log10 of the molar value.

Assays:
[1] = AUClast in mouse at 14.6 mg/kg, po by LC-MS/MS analysis; format: ADME, organism-based; design: dose 14.6 mg/kg, route oral, time 0 - last; conditions: in vivo
[2] = Volume of distribution at steady state in rat at 2 mg/kg, iv by LC-MS/MS analysis; format: ADME, organism-based; conditions: in vivo, read-out: Vdss
Cavia porcellus = test: Cardiotoxicity in guinea pig assessed as effect on body temperature at 22.4 mg/kg; format: toxicity, organism-based; conditions: in vivo
[3] = target: T1, Free fatty acid receptor 4 (Mus musculus, UniProt Q7TMA4); test: Agonist activity at recombinant mouse GPR120 expressed in HEK293 cells; format: functional, cell-based
T1 sequence (Q7TMA4 whole entry): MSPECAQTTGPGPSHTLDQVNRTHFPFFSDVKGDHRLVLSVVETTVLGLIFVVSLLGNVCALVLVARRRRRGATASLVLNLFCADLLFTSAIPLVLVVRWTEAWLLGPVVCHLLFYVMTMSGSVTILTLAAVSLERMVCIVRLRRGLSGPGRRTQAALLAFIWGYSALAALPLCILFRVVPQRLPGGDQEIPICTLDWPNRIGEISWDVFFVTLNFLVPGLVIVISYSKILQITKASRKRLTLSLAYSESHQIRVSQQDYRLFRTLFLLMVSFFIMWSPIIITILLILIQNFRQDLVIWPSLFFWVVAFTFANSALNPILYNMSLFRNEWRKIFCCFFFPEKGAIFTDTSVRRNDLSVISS

Mus musculus [4] = test: Antidiabetic activity in diet-induced obese C57Bl/6 mouse model assessed as plasma glucose AUC at 10 mg/kg administered 30 mins prior to glucose challenge measured up to 90 mins post dose by ipGTT (reference value: 10113 mg/dL.min); format: functional, organism-based; design: time < 1.5 hr, dose 10 mg/kg
How it was run: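 Intraperitoneal glucose tolerance test with 10 mg/kg dosing, run in GPR120 knockout mice and in wild-type mice.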

[5] = Half life in dog at 1 mg/kg, iv by LC-MS/MS analysis; format: ADME, organism-based, Canis lupus familiaris; conditions: in vivo
[6] = target: Sodium-dependent noradrenaline transporter (Homo sapiens) (UniProt P23975); test: Displacement of [3H]nisoxetine from recombinant human norepinephrine transporter at 10 uM after 120 mins by scintillation counting method relative to control
Sodium-dependent noradrenaline transporter (Homo sapiens), sequence (P23975 whole entry): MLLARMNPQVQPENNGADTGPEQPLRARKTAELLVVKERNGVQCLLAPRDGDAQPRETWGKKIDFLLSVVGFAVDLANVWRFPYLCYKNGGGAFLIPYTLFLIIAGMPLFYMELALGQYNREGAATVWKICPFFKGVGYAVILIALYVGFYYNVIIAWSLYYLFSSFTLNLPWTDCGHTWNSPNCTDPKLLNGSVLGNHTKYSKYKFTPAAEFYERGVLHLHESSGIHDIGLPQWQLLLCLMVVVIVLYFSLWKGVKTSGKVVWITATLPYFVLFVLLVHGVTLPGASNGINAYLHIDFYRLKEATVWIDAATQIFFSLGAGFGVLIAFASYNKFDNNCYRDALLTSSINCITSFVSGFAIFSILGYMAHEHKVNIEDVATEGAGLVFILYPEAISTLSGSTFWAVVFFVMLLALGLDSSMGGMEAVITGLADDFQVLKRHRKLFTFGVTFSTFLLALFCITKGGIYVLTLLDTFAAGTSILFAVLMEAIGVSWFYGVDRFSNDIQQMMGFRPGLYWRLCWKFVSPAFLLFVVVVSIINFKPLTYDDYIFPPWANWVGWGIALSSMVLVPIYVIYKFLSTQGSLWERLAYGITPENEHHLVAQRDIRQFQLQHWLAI

Mus musculus [7] = test: Antidiabetic activity in diet-induced obese C57Bl/6 mouse model assessed as change in plasma glucose AUC at 0.3 mg/kg, po administered 30 mins prior to glucose challenge measured up to 90 mins post dose by OGTT; format: functional
How it was run: (§1)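 Diet-induced obese mice dosed orally at 0.1–3.0 mg/kg 30 min before an oral glucose load (time 0). Glucose followed from 30 min pre-glucose to 90 min post-glucose. Saxagliptin 1 mg/kg was the positive control.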

Mus musculus [8] = test: Antidiabetic activity in diet-induced obese C57Bl/6 mouse model assessed as change in plasma glucose AUC at 1 mg/kg, po administered 30 mins prior to glucose challenge measured up to 90 mins post dose by OGTT; format: functional; how it was run: as §1
Mus musculus [9] = test: Antiobesity activity in diet-induced obesity C57Bl6/J mouse model assessed as basal insulin level in plasma at 10 mg/kg bid for 15 days measured on day 15 post 6 hrs fasting (reference value: 16959 +/- 4943 pg/ml); format: functional
Mus musculus [10] = test: Antidiabetic activity in diet-induced obese C57Bl/6 mouse model assessed as plasma concentration required to show reduction in glucose level at 3 mg/kg administered 30 mins prior to glucose challenge measured up to 90 mins post dose by OGTT; format: functional
[11] = Protein binding in human plasma; format: ADME, cell-free; conditions: read-out: PPB (converted)
[12] = AUClast in dog at 5 mg/kg, po by LC-MS/MS analysis; format: ADME, organism-based, Canis lupus familiaris; design: dose 5 mg/kg, route oral, time 0 - last; conditions: in vivo
Mus musculus [13] = test: Antiobesity activity in diet-induced obesity C57Bl6/J mouse model assessed as change in plasma insulin level at 10 mg/kg bid for 15 days measured on day 15 post 6 hrs fasting; format: functional

Structure (SMILES): O=C(O)CCc1cc(F)c(OCc2c(C(F)(F)F)ccn2-c2ccc(Cl)cc2)c(F)c1
- AUC(0-t) [1]: 81700 ng·h/mL
- Vd [2]: 0.42 L/kg
- Activity (Cavia porcellus): Non-Toxic
- pEC50 [3]: 6.71
- AUC (Mus musculus [4]): 4920 mg/dL·min
- half-life [5]: 4.72 h
- inhibition [6]: 51%
- Activity (Mus musculus [7]): -9%
- Activity (Mus musculus [8]): -54%
- Activity (Mus musculus [9]): 16966 pg/mL
- EC (Mus musculus [10]): 32 nM
- fraction unbound [11]: 0.0008
- AUC(0-t) [12]: 47900 ng·h/mL
- Activity (Mus musculus [13]): -1080 pg/mL
